Laboratory results published in ChEMBL document CHEMBL1129929, “Analogues of methotrexate in rheumatoid arthritis. 1. Effects of 10-deazaaminopterin analogues on type II collagen-induced arthritis in mice” (J Med Chem, 1997).

Legend:
[1] = system: Mus musculus; assay: Tested for antiinflammatory activity on mouse type II collagen arthritis as Paw swelling* of all animals in each group on day 23 at intraperitoneal dose of 15 mg/kg; assay type: functional
Method in brief: (§1)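 DBA/1 mice immunized with bovine type II collagen (Courtenay method, modified), antigen booster at day 21. Compounds given ip from 2 days before the first collagen challenge, then every 2 days. Hind paw dimensions (mm) measured for both limbs of all animals, expressed as mean ± SD. Eight mice per dose; untreated controls pooled from four experiments (48 animals).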

[2] = system: Mus musculus; assay: Incidence of disease(mouse type II collagen arthritis) was scored as the percentage of animals within each experimental group that exhibited joint or limb inflammation on day 23 at intraperitoneal dose of 15 mg/kg; assay type: functional
Method in brief: (§2)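 DBA/1 mice were immunized with bovine type II collagen (modified Courtenay method), with a collagen booster on day 21. Compounds were given ip starting 2 days before the first collagen challenge and every 2 days thereafter. Incidence was the percentage of animals per group with joint or limb inflammation, scored on days 23, 30, 37 and 44.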

[3] = system: Mus musculus; assay: Incidence of disease(mouse type II collagen arthritis) was scored as the percentage of animals within each experimental group that exhibited joint or limb inflammation on day 44 at intraperitoneal of dose 10 mg/kg; assay type: functional; method in brief: as §2
[4] = system: Mus musculus; assay: Incidence of disease(mouse type II collagen arthritis) was scored as the percentage of animals within each experimental group that exhibited joint or limb inflammation on day 23 at intraperitoneal dose of 10 mg/kg; assay type: functional; method in brief: as §2
[5] = Concentration required to inhibit the growth of chang liver cells; assay type: functional; settings: Homo sapiens
[6] = system: Mus musculus; assay: Tested for antiinflammatory activity on mouse type II collagen arthritis as Paw swelling* of all animals in each group on day 37 at intraperitoneal dose of 10 mg/kg; assay type: functional; method in brief: as §1
[7] = system: Mus musculus; assay: Tested for antiinflammatory activity on mouse type II collagen arthritis as Paw swelling* of all animals in each group on day 37 at intraperitoneal dose of 15 mg/kg; assay type: functional; method in brief: as §1
[8] = system: Mus musculus; assay: Incidence of disease(mouse type II collagen arthritis) was scored as the percentage of animals within each experimental group that exhibited joint or limb inflammation on day 37 at intraperitoneal of dose 10 mg/kg; assay type: functional; method in brief: as §2
[9] = system: Mus musculus; assay: Incidence of disease(mouse type II collagen arthritis) was scored as the percentage of animals within each experimental group that exhibited joint or limb inflammation on day 30 at intraperitoneal of dose 15 mg/kg; assay type: functional; method in brief: as §2
[10] = system: Mus musculus; assay: Tested for antiinflammatory activity on mouse type II collagen arthritis as Paw swelling* of all animals in each group on day 44 at intraperitoneal dose of 15 mg/kg; assay type: functional; method in brief: as §1
[11] = system: Mus musculus; assay: Tested for antiinflammatory activity on mouse type II collagen arthritis as Paw swelling* of all animals in each group on day 44 at intraperitoneal dose of 10 mg/kg; assay type: functional; method in brief: as §1
[12] = system: L1210; assay: Concentration required to inhibit the growth of L1210 cells; assay type: functional, cell-based; settings: Mus musculus
[13] = system: Mus musculus; assay: Incidence of disease(mouse type II collagen arthritis) was scored as the percentage of animals within each experimental group that exhibited joint or limb inflammation on day 30 at intraperitoneal of dose 10 mg/kg; assay type: functional; method in brief: as §2
[14] = system: Mus musculus; assay: Incidence of disease(mouse type II collagen arthritis) was scored as the percentage of animals within each experimental group that exhibited joint or limb inflammation on day 44 at intraperitoneal of dose 15 mg/kg; assay type: functional; method in brief: as §2
[15] = system: Mus musculus; assay: Tested for antiinflammatory activity on mouse type II collagen arthritis as Paw swelling* of all animals in each group on day 23 at intraperitoneal dose of 10 mg/kg; assay type: functional; method in brief: as §1
[16] = system: Mus musculus; assay: Tested for antiinflammatory activity on mouse type II collagen arthritis as Paw swelling* of all animals in each group on day 30 at intraperitoneal dose of 10 mg/kg; assay type: functional; method in brief: as §1
[17] = system: Mus musculus; assay: Tested for antiinflammatory activity on mouse type II collagen arthritis as Paw swelling* of all animals in each group on day 30 at intraperitoneal dose of 15 mg/kg; assay type: functional; method in brief: as §1
[18] = system: Mus musculus; assay: Incidence of disease(mouse type II collagen arthritis) was scored as the percentage of animals within each experimental group that exhibited joint or limb inflammation on day 37 at intraperitoneal of dose 15 mg/kg; assay type: functional; method in brief: as §2
[19] = system: Mus musculus; assay: Tested for antiinflammatory activity on mouse type II collagen arthritis as Paw swelling* of all animals in each group on day 44 at intraperitoneal dose of 18 mg/kg; assay type: functional; method in brief: as §1
[20] = system: Mus musculus; assay: Incidence of disease(mouse type II collagen arthritis) was scored as the percentage of animals within each experimental group that exhibited joint or limb inflammation on day 44 at intraperitoneal of dose 12 mg/kg; assay type: functional; method in brief: as §2
[21] = system: Mus musculus; assay: Tested for antiinflammatory activity on mouse type II collagen arthritis as Paw swelling* of all animals in each group on day 44 at intraperitoneal dose of 12 mg/kg; assay type: functional; method in brief: as §1
[22] = system: Mus musculus; assay: Tested for antiinflammatory activity on mouse type II collagen arthritis as Paw swelling* of all animals in each group on day 37 at intraperitoneal dose of 18 mg/kg; assay type: functional; method in brief: as §1
[23] = system: Mus musculus; assay: Tested for antiinflammatory activity on mouse type II collagen arthritis as Paw swelling* of all animals in each group on day 23 at intraperitoneal dose of 18 mg/kg; assay type: functional; method in brief: as §1
[24] = system: Mus musculus; assay: Tested for antiinflammatory activity on mouse type II collagen arthritis as Paw swelling* of all animals in each group on day 30 at intraperitoneal dose of 12 mg/kg; assay type: functional; method in brief: as §1
[25] = system: Mus musculus; assay: Tested for antiinflammatory activity on mouse type II collagen arthritis as Paw swelling* of all animals in each group on 30 at intraperitoneal dose of 18 mg/kg; assay type: functional
Method in brief: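 DBA/1 mice were challenged with bovine type II collagen and boosted on day 21. Dosing was ip from 2 days before the initial challenge, then every 2 days, with eight animals per dose. Hind paw dimensions (mm) were measured for both limbs of all animals and given as mean ± SD. Untreated controls were pooled from four experiments (48 animals).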

[26] = system: Mus musculus; assay: Incidence of disease(mouse type II collagen arthritis) was scored as the percentage of animals within each experimental group that exhibited joint or limb inflammation on day 30 at intraperitoneal of dose 12 mg/kg; assay type: functional; method in brief: as §2
[27] = system: Mus musculus; assay: Incidence of disease(mouse type II collagen arthritis) was scored as the percentage of animals within each experimental group that exhibited joint or limb inflammation on day 30 at intraperitoneal of dose 18 mg/kg; assay type: functional; method in brief: as §2
[28] = system: Mus musculus; assay: Incidence of disease(mouse type II collagen arthritis) was scored as the percentage of animals within each experimental group that exhibited joint or limb inflammation on day 44 at intraperitoneal of dose 18 mg/kg; assay type: functional; method in brief: as §2
[29] = system: Mus musculus; assay: Incidence of disease(mouse type II collagen arthritis) was scored as the percentage of animals within each experimental group that exhibited joint or limb inflammation on day 37 at intraperitoneal of dose 18 mg/kg; assay type: functional; method in brief: as §2
[30] = system: Mus musculus; assay: Tested for antiinflammatory activity on mouse type II collagen arthritis as Paw swelling* of all animals in each group on day 23 at intraperitoneal dose of 12 mg/kg; assay type: functional; method in brief: as §1
[31] = system: Mus musculus; assay: Incidence of disease(mouse type II collagen arthritis) was scored as the percentage of animals within each experimental group that exhibited joint or limb inflammation on day 23 at intraperitoneal dose of 12 mg/kg; assay type: functional; method in brief: as §2
[32] = system: Mus musculus; assay: Incidence of disease(mouse type II collagen arthritis) was scored as the percentage of animals within each experimental group that exhibited joint or limb inflammation on day 37 at intraperitoneal of dose 12 mg/kg; assay type: functional; method in brief: as §2
[33] = system: Mus musculus; assay: Incidence of disease(mouse type II collagen arthritis) was scored as the percentage of animals within each experimental group that exhibited joint or limb inflammation on day 23 at intraperitoneal dose of 18 mg/kg; assay type: functional; method in brief: as §2
[34] = system: Mus musculus; assay: Tested for antiinflammatory activity on mouse type II collagen arthritis as Paw swelling* of all animals in each group on day 37 at intraperitoneal dose of 12 mg/kg; assay type: functional; method in brief: as §1

CCC(Cc1cnc2nc(N)nc(N)c2n1)c1ccc(C(=O)NC(CCC(=O)O)C(=O)O)s1 (centres undefined)
Paw swelling [1]: 2.15 mm
Animals [2]: 0%
Animals [3]: 38%
Animals [4]: 0%
IC50 [5]: 1.6 nM
Paw swelling [6]: 2.23 mm
Paw swelling [7]: 2.21 mm
Animals [8]: 25%
Animals [9]: 0%
Paw swelling [10]: 2.26 mm
Paw swelling [11]: 2.25 mm
IC50 [12]: 3.7 nM
Animals [13]: 0%
Animals [14]: 12%
Paw swelling [15]: 2.13 mm
Paw swelling [16]: 2.15 mm
Paw swelling [17]: 2.17 mm
Animals [18]: 12%

CCC(Cc1cnc2nc(N)nc(N)c2n1)c1ccc(C(=O)N[C@@H](CCC(=O)O)C(=O)O)cc1 (some centres undefined) [EDATREXATE]
Paw swelling [19]: 2.18 mm
Animals [20]: 50%
Paw swelling [21]: 2.32 mm
Paw swelling [22]: 2.19 mm
Paw swelling [23]: 2.18 mm
Paw swelling [24]: 2.28 mm
Paw swelling [25]: 2.24 mm
Animals [26]: 25%
Animals [27]: 0%
Animals [28]: 12%
Animals [29]: 12%
Paw swelling [30]: 2.26 mm
Animals [31]: 25%
Animals [32]: 38%
Animals [33]: 12%
Paw swelling [34]: 2.34 mm
